Measured values taken from article PMC8354861 (Bioorganic & Medicinal Chemistry, 2021).
≈ marks a conversion by molar mass, not a printed value. Read-outs that look alike come from different tables or passages of the source.

Legend:
ICR mice = experiment: Acute toxicity study in ICR mice; format: in vivo
Method in brief: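 Male ICR mice (28–36 g), 15 animals randomised into five groups of three, fasted 16 h. Each group received one oral gavage dose of test compound at 50, 100, 200, 500 or 1000 mg/kg in 5% DMSO, 5% Solution Hs15 and 90% saline. Mortality was recorded over 7 days; body weight, organ weight and tissue histology were assessed after sacrifice.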

SARS-CoV-2 = experiment: Antiviral activity against SARS-CoV-2 in Vero E6 cells; format: cell-based
[1] = rats; cited from earlier work
[2] = dogs; cited from earlier work
[3] = cynomolgus monkeys; cited from earlier work
physchem = conditions: pH 6
[4] = Stability in simulated intestinal fluid; format: in vitro ADME; conditions: SIF with pancreatin
Method in brief: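 Simulated intestinal fluid was made to the USP recipe: KH2PO4, 0.2 M NaOH and 10 g/L pancreatin, adjusted to pH 6.8. Test compound stock (2 μM in DMF) was diluted into the fluid and incubated at 37 °C for up to 24 h, sampled at 0, 1, 2, 3, 4, 6 and 24 h. Reactions were stopped with ice-cold acetonitrile, centrifuged, and supernatants analysed by HPLC.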

## CC(C)C(=O)OC[C@H]1O[C@@](C#N)(c2ccc3c(N)ncnn23)[C@H](O)[C@@H]1O [Compound 5c, ((2R,3S,4R,5R)-5-(4-aminopyrrolo[2,1-f][1,2,4]triazin-7-yl)-5-cyano-3,4-dihydroxytetrahydrofuran-2-yl)methyl isobutyrate]
ICR mice; single oral dose
  well tolerated oral dosage: up to 1000 mg/kg
ICR mice; single oral gavage 50-1000 mg/kg, 7-day observation period
  mortality: No mortality
ICR mice; single oral gavage 50-1000 mg/kg, after sacrifice
  changes in body weight, organ weight, or tissue histology: No significant changes

## N#Cc1cc([C@]2(C#N)O[C@H](CO)[C@@H](O)[C@H]2O)n2ncnc(N)c12 [Compound 1d, 4-amino-7-((2R,3R,4S,5R)-2-cyano-3,4-dihydroxy-5-(hydroxymethyl)tetrahydrofuran-2-yl)pyrrolo[2,1-f][1,2,4]triazine-5-carbonitrile]
SARS-CoV-2
  anti-SARS-CoV-2 activity (in words): loss of the anti-SARS-CoV-2 activity

## OC[C@H]1O[C@@H](c2ccc3c(NO)ncnn23)[C@H](O)[C@@H]1O [Compound 3b, (2S,3R,4S,5R)-2-(4-(hydroxyamino)pyrrolo[2,1-f][1,2,4]triazin-7-yl)-5-(hydroxymethyl)tetrahydrofuran-3,4-diol]
SARS-CoV-2
  anti-SARS-CoV-2 activity (in words): did not show any antiviral activity

## (3R,4S,5R)-2-(4-aminopyrrolo[2,1-f][1,2,4]triazin-7-yl)-2-cyclopropyl-5-(hydroxymethyl)tetrahydrofuran-3,4-diol [Compound 2d]
SARS-CoV-2; at 5 µM
  Inhibition rate: <10%

## N#C[C@@]1(c2ccc3c(N)ncnn23)O[C@H](CO)[C@@H](O)[C@H]1O [GS-441524]
[1]
  F (oral bioavailability): 33%
[2]
  F (oral bioavailability): 85%
[3]
  F (oral bioavailability): 8.3%
physchem
  solubility: 105 µg/mL (≈ 360 µM)

## N#C[C@@]1(c2cc(F)c3c(N)ncnn23)O[C@H](CO)[C@@H](O)[C@H]1O [Compound 1c, (2R,3R,4S,5R)-2-(4-amino-5-fluoropyrrolo[2,1-f][1,2,4]triazin-7-yl)-3,4-dihydroxy-5-(hydroxymethyl)tetrahydrofuran-2-carbonitrile]
SARS-CoV-2
  anti-SARS-CoV-2 activity (in words): able to inhibit the viral replication
SARS-CoV-2; listed as 3c
  anti-SARS-CoV-2 activity (in words): moderate anti-SARS-CoV-2 activity

## CCC(CC)COC(=O)[C@H](C)N[P@](=O)(OC[C@H]1O[C@@](C#N)(c2cc(F)c3c(N)ncnn23)[C@H](O)[C@@H]1O)Oc1ccccc1 [Compound 7, 2-ethylbutyl ((S)-(((2R,3S,4R,5R)-5-(4-amino-5-fluoropyrrolo[2,1-f][1,2,4]triazin-7-yl)-5-cyano-3,4-dihydroxytetrahydrofuran-2-yl)methoxy)(phenoxy)phosphoryl)-L-alaninate]
SARS-CoV-2
  anti-SARS-CoV-2 activity (in words): reduced activity

## CC(C)C(=O)O[C@H]1[C@@H](O)[C@](C#N)(c2ccc3c(N)ncnn23)O[C@@H]1CO [Compound 5a, (2R,3S,4R,5R)-5-(4-aminopyrrolo[2,1-f][1,2,4]triazin-7-yl)-5-cyano-4-hydroxy-2-(hydroxymethyl)tetrahydrofuran-3-yl isobutyrate]
[4]
  stability in SIF (in words): good stability

## N#C[C@@]1(c2cc(Cl)c3c(N)ncnn23)O[C@H](CO)[C@@H](O)[C@H]1O [Compound 1a, (2R,3R,4S,5R)-2-(4-amino-5-chloropyrrolo[2,1-f][1,2,4]triazin-7-yl)-3,4-dihydroxy-5-(hydroxymethyl)tetrahydrofuran-2-carbonitrile]
SARS-CoV-2
  anti-SARS-CoV-2 activity (in words): loss of the anti-SARS-CoV-2 activity
